Experiments:
[1] = test system: SW620 cells (colon cancer); assay: Cytotoxicity assay; type: cell-based; conditions: Homo sapiens, SW-620, 48 h, read-out: Cytotoxicity (IC50) SW620
[2] = test system: SW620 human colon cancer cells; assay: Cell cycle analysis; type: cell-based; conditions: 5 μM, 24-hour treatment, effect less pronounced for 7d and 11d compared to SAHA
Outline: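 Controls were untreated cells and vehicle-treated cells (DMSO 0.05%). Data shown as histograms plus bar graphs.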

[3] = test system: SW620 human colon cancer cells; assay: Apoptosis assay; type: cell-based; conditions: 5 μM, 24-hour treatment, early apoptosis levels exceeding those observed with SAHA
Outline: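 Annexin V-FITC/PI dual staining, with untreated and vehicle (DMSO 0.05%) controls. Data presented as histograms with accompanying bar graphs.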

[4] = test system: SW620 cells; assay: Morphological changes; type: cell-based, human; conditions: 5 μM, 24-hour treatment
Outline: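 SW620 cells exposed to test compound at 5 μM for 24 h, then photographed on an imaging system through 20× or 40× objectives to record morphology.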

[5] = test system: MDA-MB-231 cells (breast cancer); assay: Cytotoxicity assay; type: cell-based, human; conditions: read-out: Cytotoxicity (IC50) MDA-MB-231; MDA-MB-231 breast cancer; 48h; MTT

SMILES: O=C(/C=C/c1ccc(Cn2cc(Cn3cnc4ccc(F)cc4c3=O)nn2)cc1)NO [Compound 11e, (E)-3-(4-((4-((6-Fluoro-4-oxoquinazolin-3(4H)-yl)methyl)-1H-1,2,3-triazol-1-yl)methyl)phenyl)-N-hydroxyacrylamide]
- IC50 [1]: 4.57 ± 3.54 µM

SMILES: Cc1ccc2c(=O)n(Cc3cn(Cc4ccc(/C=C/C(=O)NO)cc4)nn3)cnc2c1 [Compound 11c, (E)-N-Hydroxy-3-(4-((4-((7-methyl-4-oxoquinazolin-3(4H)-yl)methyl)-1H-1,2,3-triazol-1-yl)methyl)phenyl)acrylamide]
- IC50 [1]: 11.7 ± 4.39 µM

SMILES: O=C(/C=C/c1ccc(Cn2cc(Cn3cnc4ccc(Cl)cc4c3=O)nn2)cc1)NO [Compound 11d, (E)-3-(4-((4-((6-Chloro-4-oxoquinazolin-3(4H)-yl)methyl)-1H-1,2,3-triazol-1-yl)methyl)phenyl)-N-hydroxyacrylamide]
- IC50 [1]: 3.15 ± 0.33 µM
- Cell cycle effect [2]: induced G2/M phase cell cycle arrest
- Pro-apoptotic effect [3]: significantly induced early and late apoptosis
- Morphological changes [4]: induced characteristic apoptotic morphological alterations

SMILES: O=C(CCCCCCC(=O)Nc1ccccc1)NO [SAHA, suberoylanilide hydroxamic acid, reference compound]
- Cell cycle effect [2]: induced G2/M phase cell cycle arrest

SMILES: O=C(NO)c1ccc(Cn2cc(Cn3cnc4cc(Br)ccc4c3=O)nn2)cc1 [Compound 7h, 4-((4-((7-Bromo-4-oxoquinazolin-3(4H)-yl)methyl)-1H-1,2,3-triazol-1-yl)methyl)-N-hydroxybenzamide]
- IC50 [1]: 3.77 ± 1.87 µM

SMILES: O=C(NO)c1ccc(Cn2cc(Cn3cnc4ccc(F)cc4c3=O)nn2)cc1 [Compound 7e, 4-((4-((6-Fluoro-4-oxoquinazolin-3(4H)-yl)methyl)-1H-1,2,3-triazol-1-yl)methyl)-N-hydroxybenzamide]
- IC50 [1]: 5.87 ± 1.55 µM

SMILES: O=C(/C=C/c1ccc(Cn2cc(Cn3cnc4ccccc4c3=O)nn2)cc1)NO [Compound 11a, (E)-N-Hydroxy-3-(4-((4-((4-oxoquinazolin-3(4H)-yl)methyl)-1H-1,2,3-triazol-1-yl)methyl)phenyl)acrylamide]
- IC50 [1]: 5.07 ± 2.92 µM

SMILES: O=C(NO)c1ccc(Cn2cc(Cn3cnc4ccc(Br)cc4c3=O)nn2)cc1 [Compound 7g, 4-((4-((6-Bromo-4-oxoquinazolin-3(4H)-yl)methyl)-1H-1,2,3-triazol-1-yl)methyl)-N-hydroxybenzamide]
- IC50 [1]: 20.8 ± 5.32 µM

SMILES: COc1cccc2c1C(=O)c1c(O)c3c(c(O)c1C2=O)C[C@@](O)(C(=O)CO)C[C@@H]3O[C@H]1C[C@H](N)[C@H](O)[C@H](C)O1 [ADR, adriamycin, reference compound]
- IC50 [1]: 0.56 ± 0.1 µM

SMILES: Cc1ccc2c(=O)n(Cc3cn(Cc4ccc(C(=O)NO)cc4)nn3)cnc2c1 [Compound 7c, N-Hydroxy-4-((4-((7-methyl-4-oxoquinazolin-3(4H)-yl)methyl)-1H-1,2,3-triazol-1-yl)methyl)benzamide]
- IC50 [1]: 7.34 ± 0.94 µM

SMILES: O=C(NO)c1ccc(Cn2cc(Cn3cnc4ccccc4c3=O)nn2)cc1 [Compound 7a, N-Hydroxy-4-((4-((4-oxoquinazolin-3(4H)-yl)methyl)-1H-1,2,3-triazol-1-yl)methyl)benzamide]
- IC50 [1]: 9.21 ± 0.72 µM

SMILES: O=C(/C=C/c1ccc(Cn2cc(Cn3cnc4cc(Br)ccc4c3=O)nn2)cc1)NO [Compound 11h, (E)-3-(4-((4-((7-Bromo-4-oxoquinazolin-3(4H)-yl)methyl)-1H-1,2,3-triazol-1-yl)methyl)phenyl)-N-hydroxyacrylamide]
- IC50 [1]: 5.73 ± 0.76 µM
- IC50 [5]: 5.55 ± 0.18 µM

SMILES: O=C(/C=C/c1ccc(Cn2cc(Cn3cnc4cc(F)ccc4c3=O)nn2)cc1)NO [Compound 11f, (E)-3-(4-((4-((7-Fluoro-4-oxoquinazolin-3(4H)-yl)methyl)-1H-1,2,3-triazol-1-yl)methyl)phenyl)-N-hydroxyacrylamide]
- IC50 [1]: 5.34 ± 0.76 µM

SMILES: Cc1ccc2ncn(Cc3cn(Cc4ccc(/C=C/C(=O)NO)cc4)nn3)c(=O)c2c1 [Compound 11b, (E)-N-Hydroxy-3-(4-((4-((6-methyl-4-oxoquinazolin-3(4H)-yl)methyl)-1H-1,2,3-triazol-1-yl)methyl)phenyl)acrylamide]
- IC50 [1]: 9.82 ± 2.46 µM

SMILES: O=C(NO)c1ccc(Cn2cc(Cn3cnc4cc(F)ccc4c3=O)nn2)cc1 [Compound 7f, 4-((4-((7-Fluoro-4-oxoquinazolin-3(4H)-yl)methyl)-1H-1,2,3-triazol-1-yl)methyl)-N-hydroxybenzamide]
- IC50 [1]: 8.23 ± 2.04 µM

SMILES: Cc1ccc2ncn(Cc3cn(Cc4ccc(C(=O)NO)cc4)nn3)c(=O)c2c1 [Compound 7b, N-Hydroxy-4-((4-((6-methyl-4-oxoquinazolin-3(4H)-yl)methyl)-1H-1,2,3-triazol-1-yl)methyl)benzamide]
- IC50 [1]: 43.1 ± 4.55 µM

SMILES: O=C(NO)c1ccc(Cn2cc(Cn3cnc4ccc(Cl)cc4c3=O)nn2)cc1 [Compound 7d, 4-((4-((6-Chloro-4-oxoquinazolin-3(4H)-yl)methyl)-1H-1,2,3-triazol-1-yl)methyl)-N-hydroxybenzamide]
- IC50 [1]: 3.64 ± 0.31 µM
- Cell cycle effect [2]: induced G2/M phase cell cycle arrest
- Pro-apoptotic effect [3]: significantly induced early and late apoptosis
- Morphological changes [4]: induced characteristic apoptotic morphological alterations

SMILES: O=C(/C=C/c1ccc(Cn2cc(Cn3cnc4ccc(Br)cc4c3=O)nn2)cc1)NO [Compound 11g, (E)-3-(4-((4-((6-Bromo-4-oxoquinazolin-3(4H)-yl)methyl)-1H-1,2,3-triazol-1-yl)methyl)phenyl)-N-hydroxyacrylamide]
- IC50 [1]: 9.16 ± 0.08 µM
- IC50 [5]: 9.07 ± 0.42 µM

SMILES: O=C(NO)c1ccc(Cn2cc(Cn3cnc4ccc(I)cc4c3=O)nn2)cc1 [Compound 7i, N-Hydroxy-4-((4-((6-iodo-4-oxoquinazolin-3(4H)-yl)methyl)-1H-1,2,3-triazol-1-yl)methyl)benzamide]
- IC50 [1]: 5.52 ± 1.04 µM

SMILES: O=C(/C=C/c1ccc(Cn2cc(Cn3cnc4ccc(I)cc4c3=O)nn2)cc1)NO [Compound 11i, (E)-N-Hydroxy-3-(4-((4-((6-iodo-4-oxoquinazolin-3(4H)-yl)methyl)-1H-1,2,3-triazol-1-yl)methyl)phenyl)acrylamide]
- IC50 [1]: 28.5 ± 8.19 µM

Reference: PMC12282580 (RSC Advances, 2025)
